Among the data in ChEMBL document CHEMBL1142874, “Design and synthesis of anticonvulsants from a combined phthalimide-GABA-anilide and hydrazone pharmacophore” (Eur J Med Chem, 2007) are Activity values, retold here.

The test system of data set [1] is Mus musculus. Description: Anticonvulsant activity in Albino CF1 mouse upto 300 mg/kg, ip in maximal electroshock seizure test. The format is functional, organism-based. On the set-up: dose 300 mg/kg. The essentials: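 Mice dosed i.p. (0.01 mL/g) at 30, 100 and 300 mg/kg. Electroshock challenge run 30 min and 4 h after dosing.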
In general terms: Protection in the maximal electroshock model is a classic sign of anticonvulsant action.

Data set [2] relates to Mus musculus. Description: Anticonvulsant activity against subcutaneous pentylenetetrazole-induced seizure in Albino CF1 mouse at 300 mg/kg, ip after 0.5 hrs. It is filed as functional, organism-based. On the set-up: dose 300 mg/kg. The essentials:
(§1)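 Test compounds given i.p. to mice at 0.01 mL/g, at 30, 100 or 300 mg/kg. The seizure challenge followed at 0.5 h and at 4 h after dosing. The value recorded is the lowest dose that protected half or more of the mice. Where no activity was seen, the maximum dose given was 300 mg/kg.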

Data set [3] has as its system Mus musculus. Description: Anticonvulsant activity against subcutaneous pentylenetetrazole-induced seizure in Albino CF1 mouse at 300 mg/kg, ip after 4 hrs. The format is functional, organism-based. On the set-up: dose 300 mg/kg. The essentials: as §1
Data set [4] has as its system Mus musculus. The data set can be described thus: Anticonvulsant activity against subcutaneous strychnine-induced seizure in Albino CF1 mouse at 300 mg/kg, ip after 0.5 hrs. It is filed as functional, organism-based. On the set-up: dose 300 mg/kg. Summed up: as §1
The subject of data set [5] is Mus musculus. Description: Anticonvulsant activity against intraperitoneal picrotoxin-induced seizure in Albino CF1 mouse at 300 mg/kg, ip after 0.5 hrs. The format is functional, organism-based. On the set-up: dose 300 mg/kg. Summed up: (§2)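 Mice received the test compound by intraperitoneal injection at 30, 100 or 300 mg/kg. They were then challenged with intraperitoneal picrotoxin and scored for anticonvulsant protection 0.5 h or 4 h after dosing. The value recorded is the lowest dose that protected half or more of the mice. A dash means no activity up to 300 mg/kg.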

In data set [6] the test system is Mus musculus. Description: Anticonvulsant activity against intraperitoneal picrotoxin-induced seizure in Albino CF1 mouse at 300 mg/kg, ip after 4 hrs. Details: dose 300 mg/kg. The format is functional, organism-based. The essentials: as §2
For data set [7], the system named is Mus musculus. The data set can be described thus: Neurotoxicity in Albino CF1 mouse at 100 mg/kg, ip after 0.5 hrs by Rotarod test. It is filed as toxicity, organism-based. On the set-up: dose 100 mg/kg, route intraperitoneal. The conditions noted are these: in vivo. The essentials:
(§3)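 Rotarod test in mice pre-trained to stay on the rod for two consecutive 90 s trials. Compounds given i.p. at 30, 100 or 300 mg/kg, with testing at 0.5 h and 4 h. Deficit was scored as failure to keep balance on the rod for 1 min in each of three trials. The value recorded is the lowest dose affecting half or more of the mice.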
Background: In the rotarod test animals must keep their balance on a rotating rod.

The test system of data set [8] is Mus musculus. Description: Neurotoxicity in Albino CF1 mouse at 100 mg/kg, ip after 4 hrs by Rotarod test. The format is toxicity, organism-based. On the set-up: dose 100 mg/kg, route intraperitoneal. The settings on record: in vivo. The essentials:
as §3

The test system of data set [9] is Mus musculus. The data set can be described thus: Anticonvulsant activity against subcutaneous strychnine-induced seizure in Albino CF1 mouse at 300 mg/kg, ip after 4 hrs. It is filed as functional, organism-based. Details: dose 300 mg/kg. The essentials: as §1
Data set [10] has as its system Mus musculus. Description: Anticonvulsant activity against subcutaneous pentylenetetrazole-induced seizure in Albino CF1 mouse at 100 mg/kg, ip after 0.5 hrs. The format is functional, organism-based. Details: dose 100 mg/kg. The essentials:
as §1

Data set [11] has as its system Mus musculus. The data set can be described thus: Anticonvulsant activity against intraperitoneal picrotoxin-induced seizure in Albino CF1 mouse at 100 mg/kg, ip after 0.5 hrs. It is filed as functional, organism-based. Details: dose 100 mg/kg. The essentials: as §2
In data set [12] the test system is Mus musculus. Description: Neurotoxicity in Albino CF1 mouse at 300 mg/kg, ip after 4 hrs by Rotarod test. It is filed as toxicity, organism-based. On the set-up: dose 300 mg/kg, route intraperitoneal. The settings on record: in vivo. Summed up: as §3
For data set [13], the system named is Mus musculus. Description: Anticonvulsant activity against subcutaneous strychnine-induced seizure in Albino CF1 mouse at 100 mg/kg, ip after 0.5 hrs. It is filed as functional, organism-based. Details: dose 100 mg/kg. Summed up:
as §1

Data set [14] has as its system Mus musculus. The data set can be described thus: Anticonvulsant activity against intraperitoneal picrotoxin-induced seizure in Albino CF1 mouse at 100 mg/kg, ip after 4 hrs. It is filed as functional, organism-based. Details: dose 100 mg/kg. The essentials: as §2
Data set [15] has as its system Mus musculus. Description: Neurotoxicity in Albino CF1 mouse at 300 mg/kg, ip after 0.5 hrs by Rotarod test. It is filed as toxicity, organism-based. On the set-up: dose 300 mg/kg, route intraperitoneal. The settings on record: in vivo. The essentials: as §3
Data set [16] has as its system Mus musculus. The data set can be described thus: Anticonvulsant activity against subcutaneous strychnine-induced seizure in Albino CF1 mouse at 100 mg/kg, ip after 4 hrs. The format is functional, organism-based. On the set-up: dose 100 mg/kg. The essentials:
as §1

Data set [17] has as its system Mus musculus. Description: Anticonvulsant activity against subcutaneous pentylenetetrazole-induced seizure in Albino CF1 mouse at 30 mg/kg, ip after 4 hrs. It is filed as functional, organism-based. Details: dose 30 mg/kg. Summed up: as §1
In data set [18] the test system is Mus musculus. Description: Anticonvulsant activity against subcutaneous pentylenetetrazole-induced seizure in Albino CF1 mouse at 100 mg/kg, ip after 4 hrs. The format is functional, organism-based. Details: dose 100 mg/kg. Summed up:
as §1

The test system of data set [19] is Mus musculus. The data set can be described thus: Anticonvulsant activity against intraperitoneal picrotoxin-induced seizure in Albino CF1 mouse at 30 mg/kg, ip after 0.5 hrs. The format is functional, organism-based. Details: dose 30 mg/kg. The essentials:
as §2

In data set [20] the test system is Mus musculus. Description: Anticonvulsant activity against subcutaneous pentylenetetrazole-induced seizure in Albino CF1 mouse at 30 mg/kg, ip after 0.5 hrs. It is filed as functional, organism-based. Details: dose 30 mg/kg. Summed up: as §1
Data set [21] deals with Mus musculus. The data set can be described thus: Neurotoxicity in Albino CF1 mouse at 30 mg/kg, ip after 0.5 hrs by Rotarod test. The format is toxicity, organism-based. Details: dose 30 mg/kg, route intraperitoneal. The settings on record: in vivo. Summed up: as §3

Activity calls are given as the source filed them. The calls are words filed in the database; no cut-off is given here.

In the case of `O=C1NC(=O)C(c2ccccc2)(c2ccccc2)N1` [PHENYTOIN], the result with Mus musculus [1], in the data set on Mus musculus [2], in the data set on Mus musculus [3], with Mus musculus [4], in the data set on Mus musculus [5] and in the data set with Mus musculus [6] was inactive. Besides, the outcome in the data set on Mus musculus [9] was inactive. Further, the outcome with Mus musculus [7] and in the data set with Mus musculus [8] was Active.
With `Cc1cc(NC(=O)CCCN2C(=O)c3ccccc3C2=O)ccc1Br`, the result in the data set on Mus musculus [1], with Mus musculus [3], with Mus musculus [4] and in the data set with Mus musculus [9] was inactive. Moreover, the outcome with Mus musculus [10], with Mus musculus [11] and in the data set with Mus musculus [6] was Active. For the same compound, the result in the data set on Mus musculus [7] and in the data set on Mus musculus [12] was Active.
`C/C(=N/NC(=O)CCCN1C(=O)c2ccccc2C1=O)c1ccccc1`: the outcome in the data set on Mus musculus [1], with Mus musculus [2] and in the data set on Mus musculus [3] was inactive. In addition, the outcome in the data set on Mus musculus [13], with Mus musculus [11], with Mus musculus [14] and in the data set with Mus musculus [16] was Active. Also, the Activity result in the data set with Mus musculus [15] and with Mus musculus [12] was “Not Active” throughout.
Turning to `Cc1ccc(NC(=O)CCCN2C(=O)c3ccccc3C2=O)c(C)c1`, the outcome in the data set on Mus musculus [1], with Mus musculus [2], in the data set on Mus musculus [4], in the data set on Mus musculus [6] and in the data set on Mus musculus [9] was inactive. Moreover, the result in the data set on Mus musculus [17] and with Mus musculus [5] was Active. Moreover, the result with Mus musculus [15] and in the data set on Mus musculus [12] was Active.
In the case of `Cc1cccc(C)c1NC(=O)CCCN1C(=O)c2ccccc2C1=O`, the outcome in the data set with Mus musculus [1] and in the data set with Mus musculus [2] was inactive. The outcome in the data set with Mus musculus [18], in the data set on Mus musculus [13], in the data set on Mus musculus [19], in the data set on Mus musculus [14] and in the data set on Mus musculus [9] was Active. Besides, the outcome in the data set on Mus musculus [7] and in the data set on Mus musculus [12] was Active.
As for `C/C(=N/NC(=O)CCCN1C(=O)c2ccccc2C1=O)c1ccc(C)cc1`, the outcome in the data set with Mus musculus [1], in the data set on Mus musculus [3], with Mus musculus [4], with Mus musculus [6] and in the data set on Mus musculus [9] was inactive. The result in the data set on Mus musculus [20] and in the data set on Mus musculus [5] was Active. Also, the Activity result is given as “Active” in the data set on Mus musculus [7] and “Not Active” in the data set on Mus musculus [12].
Take `O=C(CCCN1C(=O)c2ccccc2C1=O)Nc1ccc(Cl)cc1`: the outcome in the data set on Mus musculus [1], in the data set on Mus musculus [2], in the data set on Mus musculus [3] and with Mus musculus [6] was inactive. The result with Mus musculus [13], with Mus musculus [5] and in the data set on Mus musculus [9] was Active. Besides, the result in the data set on Mus musculus [21] and in the data set on Mus musculus [12] was Active.
Turning to `Cc1c(Cl)cccc1NC(=O)CCCN1C(=O)c2ccccc2C1=O`, the result in the data set with Mus musculus [1] and with Mus musculus [9] was inactive. Also, the outcome in the data set on Mus musculus [2], in the data set on Mus musculus [17], in the data set with Mus musculus [4], with Mus musculus [11] and in the data set with Mus musculus [6] was Active. Further, the outcome in the data set on Mus musculus [15] and in the data set with Mus musculus [8] was Active.
